6 compounds from ChEMBL document CHEMBL4665843, “Automated Design of Macrocycles for Therapeutic Applications: From Small Molecules to Peptides and Proteins” (J Med Chem, 2020) can be followed below.

The target of one assay is Glucagon receptor (Homo sapiens, UniProt P47871). Put plainly: Agonist activity at human glucagon receptor expressed in HEK293 cells assessed as induction of cAMP accumulation incubated for 30 mins by HTRF assay. The format is functional, cell-based. For orientation: Changes in cAMP serve as a functional read-out for many G protein-coupled receptors.
Chain of Glucagon receptor (P47871 whole entry): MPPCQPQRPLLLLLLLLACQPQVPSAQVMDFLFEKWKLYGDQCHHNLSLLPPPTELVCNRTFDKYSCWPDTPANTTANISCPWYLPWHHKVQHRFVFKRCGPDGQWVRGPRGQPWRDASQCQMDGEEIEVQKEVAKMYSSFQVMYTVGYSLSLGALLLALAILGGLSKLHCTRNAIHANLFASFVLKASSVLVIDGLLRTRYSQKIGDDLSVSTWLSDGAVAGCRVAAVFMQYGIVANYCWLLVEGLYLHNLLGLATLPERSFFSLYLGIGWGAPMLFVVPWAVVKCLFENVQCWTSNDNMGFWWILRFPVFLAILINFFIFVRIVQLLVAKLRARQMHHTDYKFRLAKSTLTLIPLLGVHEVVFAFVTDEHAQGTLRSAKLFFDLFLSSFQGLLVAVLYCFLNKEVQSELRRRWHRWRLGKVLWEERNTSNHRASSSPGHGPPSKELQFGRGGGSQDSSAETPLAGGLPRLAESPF
For assay [1], the target named is Glucagon-like peptide 1 receptor (Homo sapiens, UniProt P43220). In words: Agonist activity at human GLP-1 receptor expressed in HEK293 cells assessed as induction of cAMP accumulation incubated for 30 mins by HTRF assay. The assay is classed as functional, cell-based. The procedure, abridged: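 HEK-293 cells stably expressing human receptor, grown in DMEM/10% FBS, frozen, thawed and washed in HBSS/20 mM HEPES/0.1% HSA; resuspended with 2 mM IBMX. 5000 cells/well incubated with peptide 30 min at room temperature; cAMP by HTRF kit, 1 h with reagents in lysis buffer, 665/620 nm fluorescence ratio.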
Chain of Glucagon-like peptide 1 receptor (P43220 whole entry): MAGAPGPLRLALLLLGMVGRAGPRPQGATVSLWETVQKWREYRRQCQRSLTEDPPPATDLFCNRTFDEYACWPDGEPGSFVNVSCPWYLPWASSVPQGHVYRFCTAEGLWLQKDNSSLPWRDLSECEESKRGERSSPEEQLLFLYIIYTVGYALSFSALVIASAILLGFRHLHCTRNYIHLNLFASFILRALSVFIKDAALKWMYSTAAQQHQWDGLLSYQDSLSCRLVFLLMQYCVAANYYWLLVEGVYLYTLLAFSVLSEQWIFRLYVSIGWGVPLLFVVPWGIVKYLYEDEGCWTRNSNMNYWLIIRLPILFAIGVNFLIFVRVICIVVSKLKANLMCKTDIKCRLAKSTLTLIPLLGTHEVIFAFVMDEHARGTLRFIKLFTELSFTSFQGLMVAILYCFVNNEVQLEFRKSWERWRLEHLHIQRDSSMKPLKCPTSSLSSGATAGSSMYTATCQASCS

Consider `CC[C@H](C)[C@H](NC(=O)[C@H](Cc1ccccc1)NC(=O)[C@H](CC(=O)O)NC(=O)[C@H](CCC(N)=O)NC(=O)[C@H](C)NC(=O)[C@H](CCCNC(=N)N)NC(=O)[C@H](CCCNC(=N)N)NC(=O)[C@H](CO)NC(=O)[C@H](CC(=O)O)NC(=O)[C@]1(C)CCC/C=C\CCC[C@](C)(NC(=O)[C@H](CC(=O)O)NC(=O)[C@H](CO)NC(=O)[C@@H](NC(=O)[C@H](Cc2ccccc2)NC(=O)[C@@H](NC(=O)CNC(=O)[C@H](CCC(N)=O)NC(=O)[C@H](CO)NC(=O)[C@@H](N)Cc2cnc[nH]2)[C@@H](C)O)[C@@H](C)O)C(=O)N[C@@H](CO)C(=O)N[C@@H](CCCCN)C(=O)N[C@@H](CCC(N)=O)C(=O)N1)C(=O)N[C@@H](CCC(=O)O)C(=O)N[C@@H](Cc1c[nH]c2ccccc12)C(=O)N[C@@H](CC(C)C)C(=O)N[C@@H](CCCCN)C(=O)N[C@@H](CC(N)=O)C(=O)NCC(=O)NCC(=O)N1CCC[C@H]1C(=O)N[C@@H](CO)C(=O)N[C@@H](CO)C(=O)NCC(=O)N[C@@H](C)C(=O)N1CCC[C@H]1C(=O)N1CCC[C@H]1C(=O)N1CCC[C@H]1C(=O)N[C@@H](CO)C(N)=O`, for which the EC50 at Glucagon receptor turned out to be 0.0023 nM; in assay [1], 0.0074 nM.
As for `CC[C@H](C)[C@H](NC(=O)[C@H](Cc1ccccc1)NC(=O)[C@H](CC(=O)O)NC(=O)[C@H](CCC(N)=O)NC(=O)[C@H](C)NC(=O)[C@H](CCCNC(=N)N)NC(=O)[C@H](CCCNC(=N)N)NC(=O)[C@H](CO)NC(=O)[C@H](CC(=O)O)NC(=O)[C@H](CCSC)NC(=O)[C@H](CCC(N)=O)NC(=O)[C@H](CCCCN)NC(=O)[C@H](CO)NC(=O)[C@H](CC(C)C)NC(=O)[C@H](CC(=O)O)NC(=O)[C@H](CO)NC(=O)[C@@H](NC(=O)[C@H](Cc1ccccc1)NC(=O)[C@@H](NC(=O)CNC(=O)[C@H](CCC(N)=O)NC(=O)[C@@H](CO)NC(=O)[C@@H](N)Cc1cnc[nH]1)[C@@H](C)O)[C@@H](C)O)C(=O)N[C@@H](CCC(=O)O)C(=O)N[C@@H](Cc1c[nH]c2ccccc12)C(=O)N[C@@H](CC(C)C)C(=O)N[C@@H](CCCCN)C(=O)N[C@@H](CC(N)=O)C(=O)NCC(=O)NCC(=O)N1CCC[C@H]1C(=O)N[C@@H](CO)C(=O)N[C@@H](CO)C(=O)NCC(=O)N[C@@H](C)C(=O)N1CCC[C@H]1C(=O)N1CCC[C@H]1C(=O)N1CCC[C@H]1C(=O)N[C@@H](CO)C(N)=O`, the results for the EC50 (on Glucagon receptor; in assay [1]) were 0.122 nM and 0.0754 nM, respectively.
The matching figures for `CC[C@H](C)[C@H](NC(=O)[C@H](Cc1ccccc1)NC(=O)[C@H](CC(=O)O)NC(=O)[C@H](CCC(N)=O)NC(=O)[C@H](C)NC(=O)[C@]1(C)CCC/C=C\CCC[C@](C)(NC(=O)[C@H](CCC(N)=O)NC(=O)[C@H](CCCCN)NC(=O)[C@H](CO)NC(=O)[C@H](CC(C)C)NC(=O)[C@H](CC(=O)O)NC(=O)[C@H](CO)NC(=O)[C@@H](NC(=O)[C@H](Cc2ccccc2)NC(=O)[C@@H](NC(=O)CNC(=O)[C@H](CCC(N)=O)NC(=O)[C@@H](CO)NC(=O)[C@@H](N)Cc2cnc[nH]2)[C@@H](C)O)[C@@H](C)O)C(=O)N[C@@H](CC(=O)O)C(=O)N[C@@H](CO)C(=O)N[C@@H](CCCNC(=N)N)C(=O)N1)C(=O)N[C@@H](CCC(=O)O)C(=O)N[C@@H](Cc1c[nH]c2ccccc12)C(=O)N[C@@H](CC(C)C)C(=O)N[C@@H](CCCCN)C(=O)N[C@@H](CC(N)=O)C(=O)NCC(=O)NCC(=O)N1CCC[C@H]1C(=O)N[C@@H](CO)C(=O)N[C@@H](CO)C(=O)NCC(=O)N[C@@H](C)C(=O)N1CCC[C@H]1C(=O)N1CCC[C@H]1C(=O)N1CCC[C@H]1C(=O)N[C@@H](CO)C(N)=O`: 8.43 nM and 0.0012 nM.
As for `CC[C@H](C)[C@H](NC(=O)[C@H](Cc1ccccc1)NC(=O)[C@H](CC(=O)O)NC(=O)[C@H](CCC(N)=O)NC(=O)[C@H](C)NC(=O)[C@]1(C)CCC/C=C/CCC[C@](C)(NC(=O)[C@H](CCC(N)=O)NC(=O)[C@H](CCCCN)NC(=O)[C@H](CO)NC(=O)[C@H](CC(C)C)NC(=O)[C@H](CC(=O)O)NC(=O)[C@H](CO)NC(=O)[C@@H](NC(=O)[C@H](Cc2ccccc2)NC(=O)[C@@H](NC(=O)CNC(=O)[C@H](CCC(N)=O)NC(=O)[C@H](CO)NC(=O)[C@@H](N)Cc2cnc[nH]2)[C@@H](C)O)[C@@H](C)O)C(=O)N[C@@H](CC(=O)O)C(=O)N[C@@H](CO)C(=O)N[C@@H](CCCNC(=N)N)C(=O)N1)C(=O)N[C@@H](CCC(=O)O)C(=O)N[C@@H](Cc1c[nH]c2ccccc12)C(=O)N[C@@H](CC(C)C)C(=O)N[C@@H](CCCCN)C(=O)N[C@@H](CC(N)=O)C(=O)NCC(=O)NCC(=O)N1CCC[C@H]1C(=O)N[C@@H](CO)C(=O)N[C@@H](CO)C(=O)NCC(=O)N[C@@H](C)C(=O)N1CCC[C@H]1C(=O)N1CCC[C@H]1C(=O)N1CCC[C@H]1C(=O)N[C@@H](CO)C(N)=O`, the EC50 at Glucagon receptor worked out at 0.369 nM; in assay [1], 0.0004 nM.
The matching figures for `CC[C@H](C)[C@H](NC(=O)[C@H](Cc1ccccc1)NC(=O)[C@H](CC(=O)O)NC(=O)[C@@H]1CCC(=O)NCCCC[C@H](NC(=O)[C@H](CC(=O)O)NC(=O)[C@H](CCSC)NC(=O)[C@H](CCC(N)=O)NC(=O)[C@H](CCCCN)NC(=O)[C@H](CO)NC(=O)[C@H](CC(C)C)NC(=O)[C@H](CC(=O)O)NC(=O)[C@H](CO)NC(=O)[C@@H](NC(=O)[C@H](Cc2ccccc2)NC(=O)[C@@H](NC(=O)CNC(=O)[C@H](CCC(N)=O)NC(=O)[C@@H](CO)NC(=O)[C@@H](N)Cc2cnc[nH]2)[C@@H](C)O)[C@@H](C)O)C(=O)N[C@@H](CCCNC(=N)N)C(=O)N[C@@H](CCCNC(=N)N)C(=O)N[C@@H](C)C(=O)N1)C(=O)N[C@@H](CCC(=O)O)C(=O)N[C@@H](Cc1c[nH]c2ccccc12)C(=O)N[C@@H](CC(C)C)C(=O)N[C@@H](CCCCN)C(=O)N[C@@H](CC(N)=O)C(=O)NCC(=O)NCC(=O)N1CCC[C@H]1C(=O)N[C@@H](CO)C(=O)N[C@@H](CO)C(=O)NCC(=O)N[C@@H](C)C(=O)N1CCC[C@H]1C(=O)N1CCC[C@H]1C(=O)N1CCC[C@H]1C(=O)N[C@@H](CO)C(N)=O`: 0.0078 nM and 0.0064 nM.
As to `CC[C@H](C)[C@@H]1NC(=O)[C@H](Cc2ccccc2)NC(=O)[C@@H](NC(=O)[C@H](CCC(N)=O)NC(=O)[C@H](C)NC(=O)[C@H](CCCNC(=N)N)NC(=O)[C@H](CCCNC(=N)N)NC(=O)[C@H](CO)NC(=O)[C@H](CC(=O)O)NC(=O)[C@H](CCSC)NC(=O)[C@H](CCC(N)=O)NC(=O)[C@H](CCCCN)NC(=O)[C@H](CO)NC(=O)[C@H](CC(C)C)NC(=O)[C@H](CC(=O)O)NC(=O)[C@H](CO)NC(=O)[C@@H](NC(=O)[C@H](Cc2ccccc2)NC(=O)[C@@H](NC(=O)CNC(=O)[C@H](CCC(N)=O)NC(=O)[C@H](CO)NC(=O)[C@@H](N)Cc2cnc[nH]2)[C@@H](C)O)[C@@H](C)O)CSCc2cc3cc(c2)CSC[C@@H](C(=O)N2CCC[C@H]2C(=O)N2CCC[C@H]2C(=O)N2CCC[C@H]2C(=O)N[C@@H](CO)C(N)=O)NC(=O)CNC(=O)[C@H](CO)NC(=O)[C@@H](CO)NC(=O)[C@@H]2CCCN2C(=O)CNC(=O)CNC(=O)[C@H](CSC3)NC(=O)[C@H](CCCCN)NC(=O)[C@H](CC(C)C)NC(=O)[C@H](Cc2c[nH]c3ccccc23)NC(=O)[C@H](CCC(=O)O)NC1=O`, the results for the EC50 (on Glucagon receptor; in assay [1]) were 0.578 nM and 0.194 nM, respectively.

The EC50 is the midpoint of the concentration-response curve.
